Activity calls are given as the source filed them.
Tests used:
[1] = Inactivation processes of human heart Na channel expressed in Xenopus oocytes as increase in current at 10 uM; format: functional, Oocyte
In short: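 Oocytes injected with cRNA transcribed from human cardiac Na channel (HH1) cDNA. Two-microelectrode voltage clamp at 21–23 °C, perfusion buffer with Na raised to 140 mM. Current integrated at −20 mV after the capacity transient settled. Single 10 μM exposure per oocyte; percent change in integral versus control, ± SEM.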

[2] = Effective concentration against Xenopus oocytes expressing guinea pig heart Na channel; format: functional, cell-based, Cavia porcellus; settings: oocyte
In short: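 Guinea pig heart RNA in Xenopus oocytes, voltage clamp at 21–23 °C, integral taken at −10 mV. Three or more concentrations, n ≥ 3 each, one per oocyte. Pooled percent-change data plotted semilogarithmically; EC50 (nM giving 50% integral increase) obtained by linear regression over the range lacking significant current block.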

Oryctolagus cuniculus [3] = species on record: Oryctolagus cuniculus; experiment: Antiarrhythmic activity was determined by measuring the concentration that produced a 20 ms increase in ERP; format: functional, Heart
In short: (§1)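 Langendorff-perfused rabbit heart, equilibrated 45 min before control. ERP measured after 15 min exposure to each of five cumulative concentrations: single premature stimulus scanning diastole at twice threshold. Concentration giving a 20 ms ERP increase taken from the concentration–response curve; repeated-measures ANOVA, mean change ± SEM.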

Oryctolagus cuniculus [4] = species on record: Oryctolagus cuniculus; experiment: Concentration which increased contractility by 20% in rabbit; format: functional
In short: (§2)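 Langendorff-perfused rabbit heart, 45 min equilibration, then five cumulative concentrations with 15 min exposure each. Contractility read as dP/dt; the nanomolar concentration raising it by 20% was derived from the concentration–response curve. Repeated-measures ANOVA, mean change from control ± SEM.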

[5] = test system: Sodium channel protein type 5 subunit alpha (Cavia porcellus); experiment: Inactivation process of guinea pig cardiac Na channels expressed in xenopus oocytes was determined by measuring increase in current integral in presence of compound versus control at 10 uM; settings: oocyte
[6] = Effective concentration against Xenopus oocytes expressing human heart Na channel; format: functional, cell-based; settings: oocyte
In short: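 HH1 human cardiac Na channel cRNA in oocytes; perfusate Na 140 mM, 21–23 °C, integral taken at −20 mV. At least three concentrations, n ≥ 3 each, single concentration per oocyte. Pooled data gave the EC50 (nM producing 50% integral increase) by linear regression over the lower, non-blocking range.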

Oryctolagus cuniculus [7] = species on record: Oryctolagus cuniculus; experiment: Concentration which increased contractility by 20% in rabbit; no effect at </=3 uM; format: functional, organism-based; in short: as §2
Oocyte = experiment: Inactivation of guinea pig cardiac Na channel expressed in Xenopus oocytes as increased current at 10 uM; insoluble; format: functional, cell-based; settings: Cavia porcellus
In short: (§3)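 Guinea pig heart RNA injected into defolliculated stage V–VI Xenopus oocytes; two-microelectrode voltage clamp at 21–23 °C with standard HEPES buffer perfusion, pH 7.5. Current integrated at the I–V peak (−10 mV) after the capacity transient settled. One test concentration (10 μM) per oocyte; percent change in integral calculated against that oocyte's control, reported ± SEM.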

Oryctolagus cuniculus [8] = species on record: Oryctolagus cuniculus; experiment: Antiarrhythmic activity was determined by measuring the concentration that produced a 20 ms increase in ERP; no effect at </= 3; format: functional, organism-based; settings: Heart; in short: as §1
Cavia porcellus = species on record: Cavia porcellus; experiment: Effect on inactivation processes of guinea pig cardiac Na channels expressed in Xenopus oocytes was determined by measuring the increase in current integral in the presence of compound Vs control at 10 uM; format: functional; in short: as §3
Oryctolagus cuniculus [9] = species on record: Oryctolagus cuniculus; experiment: Concentration which increased contractility by 20% in rabbit; Negative inotropic effect observed; format: functional, organism-based; in short: as §2
Oryctolagus cuniculus [10] = species on record: Oryctolagus cuniculus; experiment: Concentration which increased contractility by 20% in rabbit; no effect; format: functional, organism-based; in short: as §2

| EC50 [2] [nM] | EC50 [6] [nM] | Compound | Change [1] [%] | EC20 (Oryctolagus cuniculus [3]) [nM] | dP/dt (Oryctolagus cuniculus [4]) [nM] | Change [5] [%] | also measured |
| --- | --- | --- | --- | --- | --- | --- | --- |
| 1040 | – | Nc1ncnc2c1ncn2C[C@@H](O)CN1CCN(C(c2ccccc2)c2ccccc2)CC1 | – | 109 | 89 | 139 | – |
| 1410 | – | Nc1ncnc2c1ncn2CC(O)CN1CCN(C(c2ccccc2)c2ccccc2)CC1 (stereo unspecified) | – | 307 | 128 | 212 | – |
| 99 | 900 | O[C@@H](CN1CCN(C(c2ccccc2)c2ccccc2)CC1)Cn1cnc2c(-n3cccn3)ncnc21 | 540 | 18 | 40 | 1226 | – |
| > 3000 | – | Cc1cn(-c2ncnc3c2ncn3CC(O)CN2CCN(C(c3ccccc3)c3ccccc3)CC2)cn1 (stereo unspecified) | – | – | – | 126 | EC20 (Oryctolagus cuniculus [8]): inactive |
| 585 | – | Cc1cnn(-c2ncnc3c2ncn3CC(O)CN2CCN(C(c3ccccc3)c3ccccc3)CC2)c1 (stereo unspecified) | – | 216 | 300 | 868 | – |
| 204 | – | OC(CN1CCN(C(c2ccccc2)c2ccccc2)CC1)Cn1cnc2c(-n3cncn3)ncnc21 (stereo unspecified) | – | 57 | 60 | 1664 | – |
| 399 | – | N#Cc1ncnc2c1ncn2CC(O)CN1CCN(C(c2ccccc2)c2ccccc2)CC1 (stereo unspecified) | – | 260 | 250 | 1328 | – |
| 796 | – | OC(CN1CCN(C(c2ccccc2)c2ccccc2)CC1)Cn1cnc2cncnc21 (stereo unspecified) | – | 95 | 110 | 288 | – |
| 630 | – | OC(CN1CCN(C(c2ccccc2)c2ccccc2)CC1)Cn1cnc2c(-n3ccnc3)ncnc21 (stereo unspecified) | – | 27 | 46 | 680 | – |

Continued, molecule first:

| Compound | EC50 [2] [nM] | EC50 [6] [nM] | Change [1] [%] | EC20 (Oryctolagus cuniculus [3]) [nM] | dP/dt (Oryctolagus cuniculus [4]) [nM] | Change [5] [%] | also measured |
| --- | --- | --- | --- | --- | --- | --- | --- |
| O[C@@H](CN1CCN(C(c2ccccc2)c2ccccc2)CC1)Cn1cnc(-c2ccccc2)c2ncnc1-2 | 160 | 1600 | 201 | 141 | 434 | 378 | – |
| N#Cc1cc2c(OCC(O)CN3CCN(C(c4ccccc4)c4ccccc4)CC3)cccc2[nH]1 (stereo unspecified) | 1920 | 2310 | 174 | 430 | – | 239 | dP/dt (Oryctolagus cuniculus [7]): inactive |
| OC(CN1CCN(C(c2ccc(Cl)cc2)c2ccc(Cl)cc2)CC1)Cn1cnc2c(-n3cccc3)ncnc21 (stereo unspecified) | – | – | – | – | – | – | Change (Oocyte): Insoluble |
| OC(CN1CCN(C(c2ccccc2)c2ccccc2)CC1)Cn1cnc2c(-c3ccc4ccccc4c3)ncnc21 (stereo unspecified) | – | – | – | – | – | – | Change (Cavia porcellus): -66% |
| O[C@H](CN1CCN(C(c2ccccc2)c2ccccc2)CC1)Cn1cnc2c(-n3cccc3)ncnc21 | – | – | – | – | – | 21 | dP/dt (Oryctolagus cuniculus [9]): inactive; EC20 (Oryctolagus cuniculus [8]): inactive |
| O[C@@H](CN1CCN(C(c2ccccc2)c2ccccc2)CC1)Cn1cnc2c(-c3ccccc3)ncnc21 | 526 | 2000 | 128 | 425 | – | 413 | dP/dt (Oryctolagus cuniculus [10]): inactive |
| O[C@@H](CN1CCN(C(c2ccccc2)c2ccccc2)CC1)Cn1cnc(-n2cccc2)c2ncnc1-2 | 85 | 290 | 540 | 43 | 377 | 711 | – |

— ChEMBL document CHEMBL1128429, “Synthesis and structure-activity relationships of 6-heterocyclic-substituted purines as inactivation modifiers of cardiac sodium channels” (J Med Chem, 1995)
